In brackets after ≈: the same amount, converted by molar mass. Activity calls are given as the source filed them. The rule behind the calls is not given here.
Columns and labels:
Pseudomonas aeruginosa [1] = assay: Antibacterial activity against Pseudomonas aeruginosa ATCC 9027 at < 100 ug/ml after 24 hrs at 37 degC by agar hole-plate diffusion assay; format: functional, organism-based
Escherichia coli [2] = assay: Antibacterial activity against Escherichia coli ATCC 8739 at < 100 ug/ml after 24 hrs at 37 degC by agar hole-plate diffusion assay; format: functional, organism-based
Bacillus subtilis [3] = assay: Antibacterial activity against Bacillus subtilis ATCC 6633 after overnight incubation at 37 degC by twofold serial dilution technique; format: functional
In short: (§1)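 Twofold broth dilution MIC. Sample at 1 mg/ml in MeOH-H2O (1:1), 0.5 ml added to 4.5 ml nutrient broth, then doubling dilutions from 100 to 0.2 μg/ml. Each tube inoculated to 10⁶ organisms/ml final. Duplicate per organism, with solvent and streptomycin control broths.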

Pseudomonas aeruginosa [4] = assay: Antibacterial activity against Pseudomonas aeruginosa ATCC 9027 by agar diffusion technique; format: functional
Staphylococcus aureus [5] = assay: Antibacterial activity against Staphylococcus aureus ATCC 6538 at 1 mg/ml after 24 hrs at 37 degC by agar hole-plate diffusion assay; format: functional; conditions: ATCC 6538, 24 h, read-out: IZ
In short: (§2)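 Agar hole-plate diffusion. Agar plates (15 ml) seeded with 1 ml overnight broth culture (10⁶ bacteria/ml); 11 mm holes filled with 100 μl of pure compound at 1 mg/ml. Streptomycin sulfate (1 mg/ml) as positive control. Duplicate per organism, 24 h at 37°. Inhibition zone diameters measured.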

Escherichia coli [6] = assay: Antibacterial activity against Escherichia coli ATCC 8739 by agar diffusion technique; format: functional
Candida albicans [7] = assay: Antifungal activity against Candida albicans ATCC 10231 at < 100 ug/ml after 24 hrs at 25 degC by agar hole-plate diffusion assay; format: functional, organism-based
Staphylococcus aureus [8] = assay: Antibacterial activity against Staphylococcus aureus ATCC 6538 after overnight incubation at 37 degC by twofold serial dilution technique; format: functional; in short: as §1
Bacillus subtilis [9] = assay: Antibacterial activity against Bacillus subtilis ATCC 6633 at 1 mg/ml after 24 hrs at 37 degC by agar hole-plate diffusion assay; format: functional; conditions: ATCC 6633, 24 h, read-out: IZ; in short: as §2
Candida albicans [10] = assay: Antifungal activity against Candida albicans ATCC 10231 by agar diffusion technique; format: functional
[11] = Cytotoxicity against human LUC1 cells after 48 hrs by sulforhodamine B assay; format: functional; conditions: LUC1, 48 h, read-out: ED50 (the source's name)
In short: (§3)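 Log-phase cells exposed to five concentrations (20.0–0.032 μg/ml) of sample in DMSO for 48 h at 37°, 5% CO₂, 100% humidity. Cell quantity per well determined by sulforhodamine B staining; ED50 reported.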

SK-MEL-2 = assay: Cytotoxicity against human SK-MEL-2 cells after 72 hrs by sulforhodamine B assay; format: functional; conditions: SK-MEL-2, 72 h, read-out: ED50 (the source's name)
In short: (§4)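 Log-phase cells treated with five sample concentrations (20.0–0.032 μg/ml) in DMSO for 72 h at 37°, 5% CO₂, 100% humidity. Sulforhodamine B staining quantified cells per well; results given as ED50.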

Bacillus subtilis [12] = assay: Antibacterial activity against Bacillus subtilis ATCC 6633 at < 100 ug/ml after 24 hrs at 37 degC by agar hole-plate diffusion assay; format: functional, organism-based
KB = assay: Cytotoxicity against human KB cells after 72 hrs by sulforhodamine B assay; format: functional; conditions: read-out: ED50 (the source's name); in short: as §4
HT-1080 = assay: Cytotoxicity against human HT1080 cells after 48 hrs by sulforhodamine B assay; format: functional; conditions: HT-1080, 48 h, read-out: ED50 (the source's name); in short: as §3
[13] = Cytotoxicity against vinblastine-resistant human KBV1 cells after 72 hrs by sulforhodamine B assay; format: functional; conditions: KB-V1, 72 h, read-out: ED50 (the source's name); in short: as §4
[14] = Cytotoxicity against human BC1 cells after 72 hrs by sulforhodamine B assay; format: functional; conditions: BC1, 72 h, read-out: ED50 (the source's name); in short: as §4
P388 = assay: Cytotoxicity against mouse P388 cells after 48 hrs by sulforhodamine B assay; format: functional; conditions: P388, 48 h, read-out: ED50 (the source's name); in short: as §3
A-431 = assay: Cytotoxicity against human A431 cells after 72 hrs by sulforhodamine B assay; format: functional; conditions: A-431, 72 h, read-out: ED50 (the source's name); in short: as §4
ZR-75-1 = assay: Cytotoxicity against human ZR-75-1 cells after 72 hrs by sulforhodamine B assay; format: functional; conditions: ZR-75-1, 72 h, read-out: ED50 (the source's name); in short: as §4
LNCaP = assay: Cytotoxicity against human LNCAP cells after 72 hrs by sulforhodamine B assay; format: functional; conditions: read-out: ED50 (the source's name); in short: as §4
Staphylococcus aureus [15] = assay: Antibacterial activity against Staphylococcus aureus ATCC 6538 at < 100 ug/ml after 24 hrs at 37 degC by agar hole-plate diffusion assay; format: functional, organism-based
[16] = Cytotoxicity against human Col2 cells after 72 hrs by sulforhodamine B assay; conditions: Col2, 72 h, read-out: ED50 (the source's name)

Compound	Activity (Pseudomonas aeruginosa [1])	Activity (Escherichia coli [2])	MIC (Bacillus subtilis [3]) [µg/mL]	MIC (Pseudomonas aeruginosa [4]) [µg/mL]	zone of inhibition at 1000 µg/mL (Staphylococcus aureus [5]) [mm]	MIC (Escherichia coli [6]) [µg/mL]	Activity (Candida albicans [7])	MIC (Staphylococcus aureus [8]) [µg/mL]	zone of inhibition at 1000 µg/mL (Bacillus subtilis [9]) [mm]	MIC (Candida albicans [10]) [µg/mL]	EC50 [11] [µg/mL]	EC50 (SK-MEL-2) [µg/mL]	EC50 (KB) [µg/mL]	EC50 (HT-1080) [µg/mL]	EC50 [13] [µg/mL]	EC50 [14] [µg/mL]	EC50 (P388) [µg/mL]	EC50 (A-431) [µg/mL]	EC50 (ZR-75-1) [µg/mL]	EC50 (LNCaP) [µg/mL]	other results
CCCC[C@H](OC(=O)CCl)[C@@H](OC(C)=O)[C@H](OC(C)=O)[C@@H]1OC(=O)C=C[C@@H]1OC(C)=O	inactive	inactive	50 (≈ 108 µM)	300 (≈ 648 µM)	5	300 (≈ 648 µM)	inactive	75 (≈ 162 µM)	7	200 (≈ 432 µM)	–	–	–	–	–	–	–	–	–	–	–
CCCC[C@@H](/C=C\[C@@H]1OC(=O)C[C@@H](OC)[C@@H]1O)OC(C)=O	inactive	inactive	> 100	> 500	–	> 500	inactive	> 100	–	> 500	> 20	> 20	> 20	> 20	> 20	> 20	> 5	> 20	> 20	> 20	Activity (Bacillus subtilis [12]): inactive
CC(=O)O[C@@H](C)[C@@H](/C=C/[C@@H]1O[C@@H]1[C@H]1CC=CC(=O)O1)OC(C)=O	–	–	–	–	–	–	–	–	–	–	3.3 (≈ 10.2 µM)	4.1 (≈ 12.6 µM)	2.9 (≈ 8.94 µM)	5.7 (≈ 17.6 µM)	3.4 (≈ 10.5 µM)	4.8 (≈ 14.8 µM)	0.4 (≈ 1.23 µM)	1.9 (≈ 5.86 µM)	4.7 (≈ 14.5 µM)	1.8 (≈ 5.55 µM)	Activity (Bacillus subtilis [12]): inactive; Activity (Staphylococcus aureus [15]): inactive
CCCC[C@H](OC(C)=O)[C@@H](O)[C@H](O)[C@@H]1OC(=O)C=C[C@@H]1OC(C)=O	inactive	inactive	50 (≈ 145 µM)	300 (≈ 871 µM)	4	300 (≈ 871 µM)	inactive	75 (≈ 218 µM)	7	200 (≈ 581 µM)	8.8 (≈ 25.6 µM)	6 (≈ 17.4 µM)	5.9 (≈ 17.1 µM)	6.7 (≈ 19.5 µM)	> 20	9.9 (≈ 28.7 µM)	0.5 (≈ 1.45 µM)	4.5 (≈ 13.1 µM)	6.2 (≈ 18 µM)	4.5 (≈ 13.1 µM)	EC50 [16]: 5.1 µg/mL (≈ 14.8 µM)
CCCC[C@H](OC(C)=O)[C@@H](OC(C)=O)[C@H](OC(C)=O)[C@@H]1OC(=O)C=C[C@@H]1OC(C)=O	inactive	inactive	50 (≈ 117 µM)	200 (≈ 467 µM)	4	300 (≈ 700 µM)	inactive	100 (≈ 233 µM)	5	500 (≈ 1170 µM)	7.6 (≈ 17.7 µM)	4.5 (≈ 10.5 µM)	4.4 (≈ 10.3 µM)	8.4 (≈ 19.6 µM)	6.3 (≈ 14.7 µM)	7 (≈ 16.3 µM)	0.4 (≈ 0.934 µM)	2.6 (≈ 6.07 µM)	7.8 (≈ 18.2 µM)	1.9 (≈ 4.43 µM)	–
CCCC[C@@H](/C=C\[C@@H]1OC(=O)C=C[C@@H]1OC(C)=O)OC(C)=O [PECTINOLIDE A]	inactive	inactive	6.25 (≈ 20.1 µM)	200 (≈ 644 µM)	8	200 (≈ 644 µM)	inactive	12.5 (≈ 40.3 µM)	10	250 (≈ 806 µM)	0.9 (≈ 2.9 µM)	0.7 (≈ 2.26 µM)	1.8 (≈ 5.8 µM)	1.7 (≈ 5.48 µM)	1.8 (≈ 5.8 µM)	1 (≈ 3.22 µM)	0.9 (≈ 2.9 µM)	1.4 (≈ 4.51 µM)	3.6 (≈ 11.6 µM)	0.7 (≈ 2.26 µM)	EC50 [16]: 1 µg/mL (≈ 3.22 µM)
CCCC[C@H](O)/C=C\[C@@H]1OC(=O)C=C[C@@H]1OC(C)=O [PECTINOLIDE B]	inactive	inactive	25 (≈ 93.2 µM)	300 (≈ 1120 µM)	4	300 (≈ 1120 µM)	inactive	100 (≈ 373 µM)	6	300 (≈ 1120 µM)	3.8 (≈ 14.2 µM)	2.2 (≈ 8.2 µM)	1.4 (≈ 5.22 µM)	2.3 (≈ 8.57 µM)	2 (≈ 7.45 µM)	2.5 (≈ 9.32 µM)	0.1 (≈ 0.373 µM)	0.6 (≈ 2.24 µM)	1.6 (≈ 5.96 µM)	0.9 (≈ 3.35 µM)	EC50 [16]: 1.1 µg/mL (≈ 4.1 µM)
CCCC[C@@H](/C=C\[C@@H]1OC(=O)C=C[C@@H]1O)OC(C)=O [PECTINOLIDE C]	inactive	inactive	12.5 (≈ 46.6 µM)	> 500	4	> 500	inactive	100 (≈ 373 µM)	8	> 500	2.3 (≈ 8.57 µM)	3.3 (≈ 12.3 µM)	1.7 (≈ 6.34 µM)	1.8 (≈ 6.71 µM)	3.2 (≈ 11.9 µM)	2 (≈ 7.45 µM)	2.2 (≈ 8.2 µM)	0.8 (≈ 2.98 µM)	1.9 (≈ 7.08 µM)	0.8 (≈ 2.98 µM)	EC50 [16]: 1.6 µg/mL (≈ 5.96 µM)
CN[C@@H]1[C@H](O[C@H]2[C@H](O[C@H]3[C@H](O)[C@@H](O)[C@H](N=C(N)N)[C@@H](O)[C@@H]3N=C(N)N)O[C@@H](C)[C@]2(O)C=O)O[C@@H](CO)[C@H](O)[C@H]1O.CN[C@@H]1[C@H](O[C@H]2[C@H](O[C@H]3[C@H](O)[C@@H](O)[C@H](N=C(N)N)[C@@H](O)[C@@H]3N=C(N)N)O[C@@H](C)[C@]2(O)C=O)O[C@@H](CO)[C@H](O)[C@H]1O.O=S(=O)(O)O.O=S(=O)(O)O.O=S(=O)(O)O [STREPTOMYCIN SULFATE]	–	–	3.12	–	9	–	–	6.25	13	–	–	–	–	–	–	–	–	–	–	–	–
NYSTATIN	–	–	–	–	–	–	–	–	–	–	–	–	–	–	–	–	–	–	–	–	inhibition zone (IZ) (Candida albicans [7]): 7 mm

— ChEMBL document CHEMBL1147356, “Structure and stereochemistry of pectinolides A-C, novel antimicrobial and cytotoxic 5,6-dihydro-alpha-pyrones from Hyptis pectinata” (1993)
